Measured values reported in ChEMBL document CHEMBL1133216, “Synthesis and structure-activity relationships of novel fungal chitin synthase inhibitors” (Bioorg Med Chem Lett, 2000).
In brackets after ≈: the same amount, converted by molar mass. Several values for one entry are separate records, joined by “and”; a condition that tells them apart may be missing. Identical values can stand only once.

Experiments:
[1] = biological target: Chitin synthase 1 (Candida albicans, UniProt P23316); assay: Inhibitory of Candida albicans chitin synthase 1
Chitin synthase 1, sequence (P23316 whole entry): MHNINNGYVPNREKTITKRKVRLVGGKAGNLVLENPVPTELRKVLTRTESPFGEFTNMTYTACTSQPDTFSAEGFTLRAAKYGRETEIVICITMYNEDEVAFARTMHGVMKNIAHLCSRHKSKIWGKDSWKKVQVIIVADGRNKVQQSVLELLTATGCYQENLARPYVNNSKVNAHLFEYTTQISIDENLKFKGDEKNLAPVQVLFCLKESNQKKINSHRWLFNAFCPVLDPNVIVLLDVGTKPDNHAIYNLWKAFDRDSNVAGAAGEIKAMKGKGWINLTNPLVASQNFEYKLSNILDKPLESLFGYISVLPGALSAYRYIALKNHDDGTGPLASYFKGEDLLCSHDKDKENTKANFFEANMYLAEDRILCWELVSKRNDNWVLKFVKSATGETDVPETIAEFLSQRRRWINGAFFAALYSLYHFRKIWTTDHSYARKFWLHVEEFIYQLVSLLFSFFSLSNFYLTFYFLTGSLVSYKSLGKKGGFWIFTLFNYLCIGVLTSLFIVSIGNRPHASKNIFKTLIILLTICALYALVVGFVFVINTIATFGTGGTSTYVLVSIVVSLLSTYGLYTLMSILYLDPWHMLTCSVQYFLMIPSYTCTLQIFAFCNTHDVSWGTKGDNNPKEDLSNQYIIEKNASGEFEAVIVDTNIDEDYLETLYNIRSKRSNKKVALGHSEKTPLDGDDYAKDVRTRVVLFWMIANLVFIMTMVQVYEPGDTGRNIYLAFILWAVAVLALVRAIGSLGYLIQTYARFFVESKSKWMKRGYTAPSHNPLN

[2] = tested on: Candida albicans; assay: In vitro antifungal activity against Candida albicans CY 1002; type: functional, organism-based
[3] = tested on: Candida albicans; assay: In vitro antifungal activity against Candida albicans CY 1003; type: functional, organism-based
[4] = tested on: Candida albicans; assay: In vitro antifungal activity against Candida albicans CY 3003; type: functional, organism-based
[5] = tested on: Pichia kudriavzevii; assay: In vitro antifungal activity against Candida krusei CY 1191; type: functional, organism-based
[6] = tested on: Candida parapsilosis; assay: In vitro antifungal activity of compound was tested against Candida parapsilosis CY 1028; type: functional, organism-based; details: Lodderomyces parapsilosis
[7] = tested on: Candida albicans; assay: In vitro antifungal activity against Candida albicans CY 1124; type: functional, organism-based
[8] = tested on: Aspergillus fumigatus; assay: In vitro antifungal activity of compound was tested against Aspergillus fumigatus CF1003
[9] = tested on: Candida tropicalis; assay: In vitro antifungal activity of compound was tested against Candida tropicalis CY 1038; type: functional, organism-based
[10] = tested on: Nakaseomyces glabratus; assay: In vitro antifungal activity against Candida glabrata CY 1014; type: functional, organism-based
[11] = tested on: Cryptococcus neoformans; assay: In vitro antifungal activity of compound was tested against Cryptococcus neoformans CY 1059
[12] = tested on: Cryptococcus neoformans; assay: In vitro antifungal activity of compound was tested against Cryptococcus neoformans CY 1057
[13] = tested on: Mus musculus; assay: In vivo antifungal activity was evaluated in target organ kidney assay (TOKA) in mice infected with Candida albicans CY 10025 X 10e5 cell after intravenous administration of compound at 5 mg/kg; type: functional
Outline: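 Systemic candidiasis in mice, target organ kidney assay: infection with 5 × 10^5 cells/mouse, compound given iv at 0, 2 and 4 h post-infection in 5% DMSO-5% PEG300-30% HPCD. Kidney CFU counted; T/C = treated CFU/control CFU × 100.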

[14] = tested on: Mus musculus; assay: In vivo antifungal activity was evaluated in target organ kidney assay (TOKA) in mice infected with Candida albicans CY 10025 X 10e5 cell after intravenous administration of compound at 1 mg/kg; type: functional
Outline: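 Systemic candidiasis in mice, infected with C. albicans CY1002 at 5 × 10^5 cells/mouse. Dosed iv at 0, 2 and 4 h after infection: 5 mg/kg in 5% DMSO 5% PEG300-30% HPCD, comparator azole at 1 mg/kg. Kidney CFU counted; T/C = treated CFU/control CFU × 100.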

[15] = tested on: Candida albicans; assay: In vitro antifungal activity against […] CY 1057; type: functional, organism-based
[16] = tested on: Candida albicans; assay: In vitro antifungal activity against Aspergillus fumigatus CF 1003; type: functional, organism-based

Row | Compound | IC50 [1] | IC50 [2] | further results
1 | CN(CCCC#CC(C)(C)C)c1cccc2c1CCC(=O)N2 | 8.95 nM | > 200 µg/mL | –
2 | CC(C)(C)C#C/C=C/CNc1cccc2oc(=O)ccc12 | 12000 nM | – | –
3 | C[C@@H]([C@H](N)C(=O)N[C@H](C(=O)O)[C@H]1O[C@@H](n2ccc(=O)[nH]c2=O)[C@H](O)[C@@H]1O)[C@H](O)c1ccc(O)cn1 [NIKKOMYCIN] | 3200 nM | 12 µg/mL (≈ 24.2 µM) | IC50 [3]: 81 µg/mL (≈ 163 µM); IC50 [4]: 7 µg/mL (≈ 14.1 µM); IC50 [5]: > 200 µg/mL; IC50 [6]: 13 µg/mL (≈ 26.2 µM); IC50 [7]: 15 µg/mL (≈ 30.3 µM); IC50 [8]: 11 µg/mL (≈ 22.2 µM); IC50 [9]: 73 µg/mL (≈ 147 µM); IC50 [10]: > 200 µg/mL; IC50 [11]: > 200 µg/mL
4 | CCCCCN(C/C=C/C#CC(C)(C)C)c1cccc2c1CCC(=O)N2 | 1.1 nM | > 200 µg/mL | –
5 | CC(C)N(C/C=C/C#CC(C)(C)C)c1cccc2c1CCC(=O)N2 | 1.23 nM | > 200 µg/mL | –
6 | CC(C)(C)CCCCCNc1cccc2[nH]c(=O)ccc12 | > 350000 nM | – | –
7 | CC(C)(C)C#C/C=C/CNc1cccc2nc(O)ccc12 | 71.3 nM and 70 nM | 3.3 µg/mL (≈ 11.8 µM) | –
8 | CCCN(C/C=C/C#CC(C)(C)C)c1cccc2c1CCC(=O)N2 | 0.68 nM | > 200 µg/mL | –
9 | CN(C/C=C/C#CC(C)(C)C)c1cccc2c1CCC(=O)N2 | 2.77 nM | 0.19 µg/mL (≈ 0.641 µM) | –
10 | Cn1c(=O)ccc2c(NC/C=C/C#CC(C)(C)C)cccc21 | 16000 nM | – | –
11 | CCN(C/C=C/C#CC(C)(C)C)c1cccc2c1CCC(=O)N2 | 0.9 nM | 0.27 µg/mL (≈ 0.87 µM) | –
12 | CC(C)(C)C#C/C=C/CNCc1ccc(O)nc1 | 211000 nM | – | –
13 | CN(CC#CC#CC(C)(C)C)c1cccc2c1CC(O)C(=O)N2 (stereo not drawn) | 3 nM | 0.13 µg/mL (≈ 0.419 µM) | IC50 [12]: > 200 µg/mL; IC50 [8]: 82 µg/mL (≈ 264 µM); T/C [13]: 39%
14 | CC(C)[C@@H](N)C(=O)OC1Cc2c(cccc2N(C)CC#CC#CC(C)(C)C)NC1=O (stereo partly drawn) | 14.9 nM | 1.3 µg/mL (≈ 3.17 µM) | IC50 [12]: 16 µg/mL (≈ 39.1 µM); IC50 [8]: 19 µg/mL (≈ 46.4 µM); T/C [13]: 15%
15 | CN(CC#CC#Cc1ccccc1)c1cccc2c1CCC(=O)N2 | 13700 nM | > 200 µg/mL | –
16 | CC(=O)Nc1cccc(NC/C=C/C#CC(C)(C)C)c1 | 1000 nM | – | –

Row | Compound | IC50 [1] | IC50 [2] | further results
17 | CCCCN(C/C=C/C#CC(C)(C)C)c1cccc2c1CCC(=O)N2 | 0.35 nM | > 200 µg/mL | –
18 | CCC#CC#CCN(C)c1cccc2c1CCC(=O)N2 | 7.88 nM | 200 µg/mL (≈ 751 µM) | –
19 | CCOP(=O)(OCC)OC1Cc2c(cccc2N(C)CC#CC#CC(C)(C)C)NC1=O (stereo not drawn) | 0.76 nM | 2.1 µg/mL (≈ 4.7 µM) | IC50 [12]: 0.23 µg/mL (≈ 0.515 µM); IC50 [8]: 21 µg/mL (≈ 47 µM)
20 | CC(=O)N(C/C=C/C#CC(C)(C)C)c1cccc2c1CCC(=O)N2 | 775 nM | > 200 µg/mL | –
21 | CC(C)(C)C#C/C=C/CNc1cccc2ncccc12 | 4500 nM | – | –
22 | CC(C)(C)C#C/C=C/CNc1cccc2c1CCC(=O)N2 | 70.9 nM | > 200 µg/mL | –
23 | COC(C)(C)C#CC#CCN(C)c1cccc2c1CCC(=O)N2 | 1030 nM | 3.5 µg/mL (≈ 11.3 µM) | –
24 | CN(CC#CC#CC(C)(C)O)c1cccc2c1CCC(=O)N2 | 213 nM | > 200 µg/mL | –
25 | CN(CC#CC#CC(C)(C)C)c1cccc2c1CC(N)C(=O)N2 (stereo not drawn) | 12.3 nM | 20 µg/mL (≈ 64.6 µM) | IC50 [12]: 15 µg/mL (≈ 48.5 µM); IC50 [8]: 35 µg/mL (≈ 113 µM); T/C [13]: 23%
26 | OC(Cn1cncn1)(Cn1cncn1)c1ccc(F)cc1F [FLUCONAZOLE] | – | 1.2 µg/mL (≈ 3.92 µM) | T/C [14]: 38%; IC50 [15]: 3.4 µg/mL (≈ 11.1 µM); IC50 [16]: 50 µg/mL (≈ 163 µM)
27 | CC(C)(C)C#C/C=C/CN(Cc1ccccc1)c1cccc2c1CCC(=O)N2 | 54 nM | > 200 µg/mL | –
28 | CN(Cc1ccc(C#CC(C)(C)C)cc1)c1cccc2c1CCC(=O)N2 | 7.22 nM | > 200 µg/mL | –
29 | CN(CC#CC#CC(C)(C)C)c1cccc2c1CCC(=O)N2 | 0.14 nM | 0.07 µg/mL (≈ 0.238 µM) | IC50 [3]: 0.1 µg/mL (≈ 0.34 µM); IC50 [4]: 0.09 µg/mL (≈ 0.306 µM); IC50 [5]: 0.31 µg/mL (≈ 1.05 µM); IC50 [6]: 0.5 µg/mL (≈ 1.7 µM); IC50 [7]: 0.17 µg/mL (≈ 0.577 µM); IC50 [8]: 43 µg/mL (≈ 146 µM); IC50 [9]: 0.07 µg/mL (≈ 0.238 µM); T/C [13]: 34%; IC50 [10]: 0.47 µg/mL (≈ 1.6 µM); IC50 [11]: > 200 µg/mL
30 | CN(C/C=C\C#CC(C)(C)C)c1cccc2c1CCC(=O)N2 | 13.2 nM | 95 µg/mL (≈ 320 µM) | –
31 | CC(C)(C)C#C/C=C/CN(c1cccc2c1CCC(=O)N2)S(C)(=O)=O | 391 nM | > 200 µg/mL | –
